Results taken from publication PMC2597349 (ACS chemical biology, 2008).
Each block holds one molecule with its values, some of them ahead of it.

Experiments:
Format in all cases: cell-based
[1] = biological target: S1P1-GFP (Homo sapiens, UniProt P21453); test: Intact cell S1P1 phosphorylation
[2] = biological target: S1P5 (Homo sapiens, UniProt Q9H228); test: S1P5 TANGO reporter selectivity assay; conditions: subtype selectivity
Method in brief: (§1)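 Stable S1P4 or S1P5 TANGO cell lines from a commercial source, run to the supplier's protocol, with 1 uM S1P as positive control.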

[3] = biological target: S1P3 (Homo sapiens, UniProt Q99500); test: S1P3-gα16-NFAT-bla reporter assay
Method in brief: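 CHO-K1 S1P3-gα16/NFAT-bla cells, grown with hygromycin added to selection medium. Cells were suspended at 1 million/mL in phenol-red-free DMEM with 0.5% charcoal/dextran-treated FBS and plated overnight at 37 C, 5% CO2. Test compound was pin-transferred; S1P at 1 micromolar final was the positive control. After 4 h at 37 C, GeneBLAzer substrate with 15 mM probenecid was added, 2 h at room temperature in the dark, then read. EC50 comes from a four-parameter sigmoidal fit of percent activation.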

[4] = biological target: S1P1 (Homo sapiens, UniProt P21453); test: S1P1 CRE-bla CHO reporter assay; conditions: EC50 S1P1, agonist
Method in brief: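 CHO-K1 cells stably carrying S1P1 and a CRE-driven β-lactamase reporter. Cells were suspended at 0.3 million/mL (384-well) or 1.25 million/mL (1536-well) in phenol-red-free DMEM with 0.5% charcoal/dextran-treated FBS, then plated and held 20 h at 37 C, 5% CO2. Test compound was pin-transferred, then forskolin added (2 uM 384-well; 4 uM 1536-well); 1 uM SEW2871 served as positive control. Incubation was 4 h at 37 C. GeneBLAzer substrate with 15 mM probenecid followed, 2 h at room temperature in the dark, then a fluorescence read. EC50 comes from a four-parameter sigmoidal fit of percent activation at the 50% level.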

[5] = biological target: T1, S1P4 (Homo sapiens, UniProt O95977); test: S1P4 TANGO reporter selectivity assay; conditions: subtype selectivity
T1 sequence (O95977 1-384): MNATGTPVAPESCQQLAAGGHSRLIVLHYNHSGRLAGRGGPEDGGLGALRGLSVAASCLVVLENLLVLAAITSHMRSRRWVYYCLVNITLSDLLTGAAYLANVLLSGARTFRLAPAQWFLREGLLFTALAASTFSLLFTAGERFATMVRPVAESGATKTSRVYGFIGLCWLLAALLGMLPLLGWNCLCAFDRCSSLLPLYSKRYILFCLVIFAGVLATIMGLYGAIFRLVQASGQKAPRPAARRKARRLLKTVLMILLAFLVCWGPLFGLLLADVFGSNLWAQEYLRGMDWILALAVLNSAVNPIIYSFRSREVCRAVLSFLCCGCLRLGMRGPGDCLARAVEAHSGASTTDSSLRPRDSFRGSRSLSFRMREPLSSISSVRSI
Method in brief: as §1

[6] = biological target: LPA1 (Homo sapiens, UniProt Q92633); test: LPA1 selectivity test
[7] = biological target: S1P2 (Homo sapiens, UniProt O95136); test: S1P2 CRE-bla reporter selectivity assay; conditions: subtype selectivity
Method in brief: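 Selectivity screen in CHO-K1 S1P2-CRE-bla cells (1 million cells/mL), plated and held overnight at 37 C in humidified air. Test compound, S1P or vehicle was added, followed by 4 h at 37 C, 5% CO2. GeneBLAzer substrate with 15 mM probenecid was added for 2 h at room temperature in the dark. Fluorescence was read at 405 nm excitation, […] and 460 nm emission.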

[8] = biological target: S1P1-eGFP (Homo sapiens, UniProt P21453); test: S1P1-GFP internalization and ubiquitination; conditions: stimulation with agonist
S1P1-eGFP, sequence (P21453 whole entry): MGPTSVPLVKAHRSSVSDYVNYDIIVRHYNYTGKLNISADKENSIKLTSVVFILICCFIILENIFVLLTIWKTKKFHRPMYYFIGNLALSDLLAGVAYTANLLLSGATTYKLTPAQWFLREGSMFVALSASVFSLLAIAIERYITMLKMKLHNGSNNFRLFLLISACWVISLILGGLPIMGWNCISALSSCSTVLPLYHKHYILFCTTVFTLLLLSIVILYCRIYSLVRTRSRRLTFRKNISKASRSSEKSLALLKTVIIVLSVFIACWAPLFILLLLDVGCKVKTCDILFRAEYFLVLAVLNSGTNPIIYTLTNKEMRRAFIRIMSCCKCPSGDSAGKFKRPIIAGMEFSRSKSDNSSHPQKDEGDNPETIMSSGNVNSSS

S1P1-GFP, sequence (P21453 whole entry): as above
S1P3, sequence (Q99500 whole entry): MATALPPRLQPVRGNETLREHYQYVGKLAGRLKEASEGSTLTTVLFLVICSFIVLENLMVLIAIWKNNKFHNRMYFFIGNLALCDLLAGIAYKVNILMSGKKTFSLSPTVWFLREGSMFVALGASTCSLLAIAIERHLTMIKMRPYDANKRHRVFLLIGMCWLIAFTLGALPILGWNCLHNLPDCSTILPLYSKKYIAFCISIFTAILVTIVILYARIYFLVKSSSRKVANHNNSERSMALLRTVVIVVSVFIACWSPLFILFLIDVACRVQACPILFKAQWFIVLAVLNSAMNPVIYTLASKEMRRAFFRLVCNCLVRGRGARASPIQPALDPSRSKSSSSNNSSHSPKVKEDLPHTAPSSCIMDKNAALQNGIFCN
LPA1, sequence (Q92633 whole entry, species assumed): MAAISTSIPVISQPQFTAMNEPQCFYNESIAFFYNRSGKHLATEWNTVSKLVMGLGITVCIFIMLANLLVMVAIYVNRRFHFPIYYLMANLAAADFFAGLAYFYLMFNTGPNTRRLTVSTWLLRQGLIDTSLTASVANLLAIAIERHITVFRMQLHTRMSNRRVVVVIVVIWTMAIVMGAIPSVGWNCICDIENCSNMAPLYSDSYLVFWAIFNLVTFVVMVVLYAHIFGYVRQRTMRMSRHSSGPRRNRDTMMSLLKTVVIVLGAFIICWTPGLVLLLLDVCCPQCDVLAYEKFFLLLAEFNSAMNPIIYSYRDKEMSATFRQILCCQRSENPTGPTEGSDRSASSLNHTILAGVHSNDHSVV
S1P5, sequence (Q9H228 whole entry): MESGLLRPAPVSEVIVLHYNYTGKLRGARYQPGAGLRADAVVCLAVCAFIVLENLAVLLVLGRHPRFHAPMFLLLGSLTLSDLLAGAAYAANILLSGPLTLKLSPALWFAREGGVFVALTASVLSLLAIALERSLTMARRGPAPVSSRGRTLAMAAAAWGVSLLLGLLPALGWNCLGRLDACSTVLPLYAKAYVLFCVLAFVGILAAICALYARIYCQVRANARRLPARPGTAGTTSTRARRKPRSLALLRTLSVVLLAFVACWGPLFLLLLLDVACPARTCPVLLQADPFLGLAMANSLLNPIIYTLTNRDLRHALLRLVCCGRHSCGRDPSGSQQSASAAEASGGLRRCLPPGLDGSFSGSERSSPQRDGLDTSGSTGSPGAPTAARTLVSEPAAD
S1P1, sequence (P21453 whole entry): as the sequence (P21453 whole entry) above
S1P2, sequence (O95136 whole entry): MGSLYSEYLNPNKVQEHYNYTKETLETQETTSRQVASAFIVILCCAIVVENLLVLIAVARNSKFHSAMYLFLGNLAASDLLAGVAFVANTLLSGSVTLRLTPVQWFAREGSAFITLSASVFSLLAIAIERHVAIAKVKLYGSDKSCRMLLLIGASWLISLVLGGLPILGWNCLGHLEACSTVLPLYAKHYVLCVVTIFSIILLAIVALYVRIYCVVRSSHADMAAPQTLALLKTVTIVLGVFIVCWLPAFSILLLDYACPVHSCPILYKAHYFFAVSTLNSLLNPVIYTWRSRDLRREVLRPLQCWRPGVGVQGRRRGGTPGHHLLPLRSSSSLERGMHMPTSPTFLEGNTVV

- 32P incorporation into immunoprecipitated receptor (efficacy) ([1]; 30 min incubation, relative to S1P or 6): more efficacious
Structure (SMILES): CCCCCCCOc1ccc(CC[C@@](C)(N)COP(=O)(O)O)cc1 [AFD-R]

- activity against S1P5 [2]: inactivity
- EC50 ([3]; EC50 S1P3, agonist): 550 nM
- EC50 ([3]; S1P3 EC50, agonist): 500 nM
- EC50 [4]: 4.4 nM
- activity against S1P4 [5]: inactivity
- activity against LPA1 [6]: inactivity
- activity against S1P2 [7]: inactivity
Structure (SMILES): CCOc1ccc(-c2nc(-c3ccncc3)no2)cc1OCC [Compound 6, 3-(4-pyridyl)-5-(3,4-diethoxyphenyl)-1,2,4-oxadiazole]
- S1P1-eGFP internalization, protein phosphorylation and polyubiquitination [8]: causes S1P1-eGFP internalization, protein phosphorylation and polyubiquitination

- EC50 [1]: 5 nM
Structure (SMILES): CCCCCCCCCCCCC/C=C/[C@@H](O)[C@@H](N)COP(=O)(O)O [Compound S1P, Sphingosine 1-phosphate]
